# Where a SMILES comes first, the peptide text is derived from it. Bridges are numbered along the chain shown (N, C = ends).
# Tested on: Human immunodeficiency virus 1
# Experiment: Antiviral activity against HIV1 RF infected in human CEM-SS cells assessed as inhibition of virus induced cytopathic effect by XTT assay
# Type: functional, organism-based
# Conditions: Human immunodeficiency virus 1, RF
# Procedure, shortened: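 HIV-1RF infection of CEM-SS, a human T-lymphoblastoid cell line, in vitro; inhibition of virus-induced cytopathic effects read out and reported as EC50 in µM.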
row,SMILES,EC50 [nM]
1,"CC[C@H](C)[C@@H]1NC(=O)[C@@H]2CSSC[C@@H]3NC(=O)[C@H](C(C)C)NC(=O)[C@H](CCCCN)NC(=O)[C@H](CO)NC(=O)[C@H](CCCCN)NC(=O)[C@@H]4CSSC[C@H](NC(=O)[C@H](CO)NC(=O)[C@H](CCC(=O)O)NC(=O)CNC(=O)[C@H](CSSC[C@H](NC(=O)CNC(=O)[C@H](C)NC(=O)[C@H](C(C)C)NC(=O)[C@H](CO)NC(=O)[C@H]([C@@H](C)O)NC1=O)C(=O)N[C@@H](CO)C(=O)N4)NC(=O)[C@@H]1CCCN1C(=O)[C@H]([C@@H](C)CC)NC(=O)CNC(=O)[C@H](CC(N)=O)NC(=O)[C@H](CCCNC(=N)N)NC(=O)[C@H](Cc1ccc(O)cc1)NC3=O)C(=O)N[C@@H](C(C)C)C(=O)N[C@@H](Cc1ccccc1)C(=O)N[C@@H]([C@@H](C)CC)C(=O)N1CCC[C@H]1C(=O)N2 [CIRCULIN C] (cyclo(AGCSCKSKVCYRNGIPCGESCVFIPCITSV); disulfide 3-17, 5-21, 10-26)",50
2,"CC[C@H](C)[C@@H]1NC(=O)[C@@H]2CSSC[C@@H]3NC(=O)[C@H](C(C)C)NC(=O)[C@H](CCCCN)NC(=O)[C@H](CC(N)=O)NC(=O)[C@H](CCCCN)NC(=O)[C@@H]4CSSC[C@H](NC(=O)[C@H](CO)NC(=O)[C@H](CCC(=O)O)NC(=O)CNC(=O)[C@H](CSSC[C@H](NC(=O)CNC(=O)[C@H](CC(C)C)NC(=O)[C@H](C)NC(=O)[C@H](C)NC(=O)[C@H](CO)NC1=O)C(=O)N[C@@H](CO)C(=O)N4)NC(=O)[C@@H]1CCCN1C(=O)[C@H]([C@@H](C)CC)NC(=O)CNC(=O)[C@H](CC(N)=O)NC(=O)[C@H](CCCNC(=N)N)NC(=O)[C@H](Cc1ccc(O)cc1)NC3=O)C(=O)N[C@@H](C(C)C)C(=O)N[C@@H](Cc1c[nH]c3ccccc13)C(=O)N[C@@H]([C@@H](C)CC)C(=O)N1CCC[C@H]1C(=O)N2 [CIRCULIN A] (cyclo(AALGCSCKNKVCYRNGIPCGESCVWIPCIS); disulfide 5-19, 7-23, 12-28)",50
3,"CC[C@H](C)[C@@H]1NC(=O)CNC(=O)[C@H](CC(N)=O)NC(=O)[C@H](CCCNC(=N)N)NC(=O)[C@H](Cc2ccc(O)cc2)NC(=O)[C@@H]2CSSC[C@@H]3NC(=O)[C@@H]4CCCN4C(=O)[C@H]([C@@H](C)CC)NC(=O)[C@H](Cc4ccccc4)NC(=O)[C@H](C(C)C)NC(=O)[C@@H]4CSSC[C@H](NC(=O)[C@H](CO)NC(=O)[C@H](CSSC[C@H](NC(=O)[C@@H]5CCCN5C1=O)C(=O)NCC(=O)N[C@@H](CCC(=O)O)C(=O)N[C@@H](CO)C(=O)N4)NC(=O)CNC(=O)[C@H](C)NC(=O)[C@H](C(C)C)NC(=O)[C@H]([C@@H](C)O)NC(=O)[C@H]([C@@H](C)O)NC(=O)[C@H](CC(C)C)NC3=O)C(=O)N[C@@H](CCCCN)C(=O)N[C@@H](CC(N)=O)C(=O)N[C@@H](CCCCN)C(=O)N[C@@H](C(C)C)C(=O)N2 [CYCLOVIOLIN C] (cyclo(AGCSCKNKVCYRNGIPCGESCVFIPCLTTV); disulfide 3-17, 5-21, 10-26)",50
4,"CC[C@H](C)[C@@H]1NC(=O)[C@H](C)NC(=O)[C@H](C)NC(=O)[C@H](CO)NC(=O)[C@H]([C@@H](C)CC)NC(=O)[C@@H]2CSSC[C@@H]3NC(=O)[C@H](C(C)C)NC(=O)[C@H](CCCCN)NC(=O)[C@H](CC(N)=O)NC(=O)[C@H](CCCCN)NC(=O)[C@@H]4CSSC[C@H](NC(=O)[C@H](CO)NC(=O)[C@H](CCC(=O)O)NC(=O)CNC(=O)[C@H](CSSC[C@H](NC(=O)CNC1=O)C(=O)N[C@@H](CO)C(=O)N4)NC(=O)[C@@H]1CCCN1C(=O)[C@H]([C@@H](C)CC)NC(=O)[C@H](C(C)C)NC(=O)CNC(=O)[C@H](CC(N)=O)NC(=O)[C@H](CCCNC(=N)N)NC(=O)[C@H](Cc1ccc(O)cc1)NC3=O)C(=O)N[C@@H](C(C)C)C(=O)N[C@@H](Cc1ccccc1)C(=O)N[C@@H]([C@@H](C)CC)C(=O)N1CCC[C@H]1C(=O)N2 [CYCLOVIOLIN A] (cyclo(AAIGCSCKNKVCYRNGVIPCGESCVFIPCIS); disulfide 5-20, 7-24, 12-29)",50
5,"CC(C)C[C@@H]1NC(=O)[C@H](C(C)C)NC(=O)[C@H](Cc2ccc(O)cc2)NC(=O)[C@@H]2CSSC[C@@H]3NC(=O)[C@H]([C@@H](C)O)NC(=O)[C@@H]4CSSC[C@H](NC(=O)[C@H](C)NC(=O)[C@H]([C@@H](C)O)NC(=O)CNC(=O)[C@H](CC(N)=O)NC(=O)[C@H](CCCCN)NC(=O)[C@H](Cc5ccccc5)NC(=O)[C@H](CSSC[C@H](NC(=O)[C@@H]5CCCN5C1=O)C(=O)N[C@@H](Cc1ccccc1)C(=O)N[C@@H]([C@@H](C)O)C(=O)N[C@@H](C(C)C)C(=O)NCC(=O)N4)NC(=O)[C@H](CCC(N)=O)NC(=O)[C@H](CO)NC(=O)[C@H](CO)NC(=O)[C@H]([C@@H](C)O)NC3=O)C(=O)NCC(=O)N[C@@H](CCC(=O)O)C(=O)N[C@@H](CO)C(=O)N2 [CYCLOVIOLIN B] (cyclo(ACGESCYVLPCFTVGCTCTSSQCFKNGT); disulfide 2-16, 6-18, 11-23)",50
6,"CC[C@H](C)[C@@H]1NC(=O)[C@H](CCCCN)NC(=O)[C@H](CC(=O)O)NC(=O)[C@H](Cc2cnc[nH]2)NC(=O)[C@H](Cc2ccc(O)cc2)NC(=O)[C@@H]2CSSC[C@@H]3NC(=O)[C@@H]4CCCN4C(=O)[C@H]([C@@H](C)CC)NC(=O)[C@H](Cc4c[nH]c5ccccc45)NC(=O)[C@H](C(C)C)NC(=O)[C@@H]4CSSC[C@H](NC(=O)[C@H](CCCCN)NC(=O)[C@H](CSSC[C@H](NC(=O)[C@@H]5CCCN5C1=O)C(=O)NCC(=O)N[C@@H](CCC(=O)O)C(=O)N[C@@H](CO)C(=O)N4)NC(=O)[C@H](CC(N)=O)NC(=O)[C@H](Cc1ccccc1)NC(=O)[C@H](C(C)C)NC(=O)[C@H](CO)NC(=O)[C@H]([C@@H](C)O)NC(=O)[C@H](CC(C)C)NC3=O)C(=O)N[C@@H](CCC(=O)O)C(=O)N[C@@H](CC(N)=O)C(=O)N[C@@H](CCCCN)C(=O)N[C@@H](C(C)C)C(=O)N2 [CIRCULIN E] (cyclo(CENKVCYHDKIPCGESCVWIPCLTSVFNCK); disulfide 1-17, 6-22, 13-29)",50
7,"CC[C@H](C)[C@@H]1NC(=O)[C@@H]2CSSC[C@@H]3NC(=O)[C@H](C(C)C)NC(=O)[C@H](CCCCN)NC(=O)[C@H](CC(N)=O)NC(=O)[C@H](CCCCN)NC(=O)[C@@H]4CSSC[C@H](NC(=O)[C@H](CO)NC(=O)[C@H](CCC(=O)O)NC(=O)CNC(=O)[C@H](CSSC[C@H](NC(=O)CNC(=O)[C@H](CC(C)C)NC(=O)[C@H](CC(C)C)NC(=O)[C@H]([C@@H](C)O)NC(=O)[C@H](CO)NC1=O)C(=O)N[C@@H](CO)C(=O)N4)NC(=O)[C@@H]1CCCN1C(=O)[C@H]([C@@H](C)CC)NC(=O)[C@H](C(C)C)NC(=O)CNC(=O)[C@H](CC(N)=O)NC(=O)[C@H](CCCNC(=N)N)NC(=O)[C@H](Cc1ccc(O)cc1)NC3=O)C(=O)N[C@@H](C(C)C)C(=O)N[C@@H](Cc1ccccc1)C(=O)N[C@@H]([C@@H](C)CC)C(=O)N1CCC[C@H]1C(=O)N2 [CIRCULIN B] (cyclo(CGESCVFIPCISTLLGCSCKNKVCYRNGVIP); disulfide 1-17, 5-19, 10-24)",50
8,"CC[C@H](C)[C@@H]1NC(=O)[C@H](CO)NC(=O)[C@H]([C@@H](C)O)NC(=O)[C@H](Cc2ccc(O)cc2)NC(=O)[C@@H]2CSSC[C@@H]3NC(=O)[C@H](C(C)C)NC(=O)[C@H](CCCCN)NC(=O)[C@H](CC(N)=O)NC(=O)[C@H](CCC(=O)O)NC(=O)[C@@H]4CSSC[C@H](NC(=O)[C@H](CO)NC(=O)[C@H](CCC(=O)O)NC(=O)CNC(=O)[C@H](CSSC[C@H](NC(=O)[C@H](CC(N)=O)NC(=O)[C@H](Cc5ccccc5)NC1=O)C(=O)N[C@@H](CCCCN)C(=O)N4)NC(=O)[C@@H]1CCCN1C(=O)[C@H]([C@@H](C)CC)NC(=O)[C@H](CCCCN)NC(=O)[C@H](CC(=O)O)NC(=O)[C@H](Cc1cnc[nH]1)NC(=O)[C@H](Cc1ccc(O)cc1)NC3=O)C(=O)N[C@@H](C(C)C)C(=O)N[C@@H](Cc1c[nH]c3ccccc13)C(=O)N[C@@H]([C@@H](C)CC)C(=O)N1CCC[C@H]1C(=O)N2 [CIRCULIN D] (cyclo(CENKVCYHDKIPCGESCVWIPCYTSIFNCK); disulfide 1-17, 6-22, 13-29)",50
9,"CC[C@H](C)[C@@H]1NC(=O)[C@H](C)NC(=O)[C@H](C)NC(=O)[C@H](CO)NC(=O)[C@H]([C@@H](C)CC)NC(=O)[C@@H]2CSSC[C@@H]3NC(=O)[C@H](C(C)C)NC(=O)[C@H](CCCCN)NC(=O)[C@H](CC(N)=O)NC(=O)[C@H](CCCCN)NC(=O)[C@@H]4CSSC[C@H](NC(=O)[C@H](CO)NC(=O)[C@H](CCC(=O)O)NC(=O)CNC(=O)[C@H](CSSC[C@H](NC(=O)CNC1=O)C(=O)N[C@@H](CO)C(=O)N4)NC(=O)[C@@H]1CCCN1C(=O)[C@H](Cc1ccccc1)NC(=O)CNC(=O)[C@H](CC(N)=O)NC(=O)[C@H](CCCNC(=N)N)NC(=O)[C@H](Cc1ccc(O)cc1)NC3=O)C(=O)N[C@@H](C(C)C)C(=O)N[C@@H](Cc1ccccc1)C(=O)N[C@@H]([C@@H](C)CC)C(=O)N1CCC[C@H]1C(=O)N2 [CYCLOVIOLIN D] (cyclo(AAIGCSCKNKVCYRNGFPCGESCVFIPCIS); disulfide 5-19, 7-23, 12-28)",50
10,"CC[C@H](C)[C@@H]1NC(=O)[C@H](C)NC(=O)[C@H](C)NC(=O)[C@H](CO)NC(=O)[C@H]([C@@H](C)CC)NC(=O)[C@@H]2CSSC[C@@H]3NC(=O)[C@H](C(C)C)NC(=O)[C@H](CCCCN)NC(=O)[C@H](CC(N)=O)NC(=O)[C@H](CCCCN)NC(=O)[C@@H]4CSSC[C@H](NC(=O)[C@H](CO)NC(=O)[C@H](CCC(=O)O)NC(=O)CNC(=O)[C@H](CSSC[C@H](NC(=O)CNC1=O)C(=O)N[C@@H](CO)C(=O)N4)NC(=O)[C@@H]1CCCN1C(=O)[C@H]([C@@H](C)CC)NC(=O)[C@H](C)NC(=O)[C@H](CCCNC(=N)N)NC(=O)[C@H](Cc1ccc(O)cc1)NC3=O)C(=O)N[C@@H](C(C)C)C(=O)N[C@@H](Cc1c[nH]c3ccccc13)C(=O)N[C@@H]([C@@H](C)CC)C(=O)N1CCC[C@H]1C(=O)N2 [CIRCULIN F] (cyclo(AAIGCSCKNKVCYRAIPCGESCVWIPCIS); disulfide 5-18, 7-22, 12-27)",50

# From ChEMBL document CHEMBL1137803, “A novel anti-HIV macrocyclic peptide from Palicourea condensata” (J Nat Prod, 2001)
